Converted amounts (≈) assume the structure as drawn. Bridge positions count the residues as written; N and C are the ends. Peptide text beside a SMILES is read from it.
Legend:
[1] = test system: microbial and autoimmune inflammation; conditions: ref [29]; cited from earlier work
ldlr^−/− mice [2] = assay: Atherosclerotic lesions in the aortic root; assay type: in vivo, mouse (B6.129S7-Ldlrtm1Her/J, female); conditions: 0.4 mg/mouse i.p. 3 times daily, 4 weeks; n=5/group
Outline: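 Female ldlr−/− mice aged 6 weeks were fed a Western diet (21% milk fat, 0.15% cholesterol) and given peptide i.p. (0.4 or 0.7 mg in 200 μL saline every 8 or 12 h), with saline controls. Mice were saline-perfused and hearts OCT-frozen. Every other 10-μm aortic sinus section was taken (15 sections, 300 μm), baked overnight at 55°C and stained with Oil-red-O/hematoxylin. Lesion area, excluding the internal elastic lamina, was averaged per mouse.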

NFκB RelA (p65) = assay: Immunoblot of phosphorylated NFκB RelA in liver extracts of treated mice; assay type: in vivo, mouse (ldlr^−/−); conditions: 8 weeks, Western diet, osmotic pump, vs saline; relative ratio to total RelA
GAPDH [3] = assay: Pull-down assay, control protein, HepG2 extract; assay type: binding, human (HepG2 cells); conditions: biotinylated peptide, HepG2 whole-cell extract; immunoblot
Outline: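 HepG2 cells were serum-starved overnight in DMEM/1% FBS and lysed in binding buffer (10 mmol/L HEPES pH 7.9, 150 mmol/L NaCl, 0.1% NP-40, protease inhibitors). Biotinylated peptide (10 nmol) was incubated with 1.5 mg extract overnight at 4°C. After clearing at 16 000g, it was captured on Neutravidin beads for 4 h. Beads were washed, boiled in SDS buffer and immunoblotted for importins and GAPDH.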

ChREBP = assay: Glucose-induced nuclear translocation of ChREBP in HepG2 cells; assay type: cell-based, human (HepG2 cells); conditions: 30 μmol/L, 24 hours; 25 mmol/L glucose + 100 nmol/L insulin after starvation; 3 experiments; P<0.05
Outline: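 HepG2 cells (kept in DMEM/10% FBS) were starved 24 h in DMEM with 5.5 mmol/L glucose. They were refed 25 mmol/L glucose plus 100 nmol/L insulin, with or without 30 μmol/L test compound, for 24 h. Nuclear and cytosolic extracts were prepared with phosphatase inhibitors and immunoblotted for ChREBP, with lamin loading controls for nuclear fractions.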

SREBP2 [4] = assay: SREBP2 protein in liver extracts of treated mice; assay type: in vivo, mouse (ldlr^−/−); conditions: Western diet, osmotic pump, vs saline; P<0.05; 8 weeks in Figure 6
Solubility = assay type: physicochemical; conditions: method not given
SREBP1 [5] = assay: SREBP1 protein in liver extracts of treated mice; assay type: in vivo, mouse (ldlr^−/−); conditions: Western diet, osmotic pump, vs saline; P<0.05; 8 weeks in Figure 6
SREBP1 [6] = assay: SREBP1 nuclear translocation in sterol-depleted HepG2 cells; assay type: cell-based, human (HepG2 cells)
Outline: (§1)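 HepG2 cells were sterol-depleted with hydroxypropyl-β-cyclodextrin for 15 min and rinsed. They were then incubated 2 h in DMEM/5% delipidized FBS with 10 μmol/L MG132 and 0, 10 or 30 μmol/L test compound. Nuclear and cytosolic extracts were immunoblotted for SREBPs, normalized to Lamin A/C or B (nuclear) or GAPDH/β-actin (cytosolic). Percent inhibition of nuclear translocation comes from ≥3 independent experiments.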

ldlr^−/− mice [7] = assay type: in vivo, mouse (B6.129S7-Ldlrtm1Her/J, female); conditions: 4 weeks, Western diet, osmotic pump, vs saline
Outline: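 Female ldlr−/− mice on a Western diet received peptide by subcutaneous osmotic pump (10 mg in 100 μL water) or saline. After an overnight fast, plasma cholesterol, triglycerides and glucose were measured at 1, 4 and 8 weeks, using a separate group of animals at each time.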

NOD mice = conditions: intense, short-term treatment, ref [20]; cited from earlier work
[8] = liver, spleen, pancreas, and lungs, ref not given; cited from earlier work
NPC1L1 = NPC1L1 protein in whole-cell liver extracts; assay type: in vivo, mouse (ldlr^−/−); conditions: 8 weeks, osmotic pump, vs saline; ratio to β actin; 4 mice/group; P<0.05
SREBP2 [9] = assay: SREBP2 nuclear translocation in sterol-depleted HepG2 cells; assay type: cell-based, human (HepG2 cells); conditions: 2 hours after HPCD
Outline: as §1

[10] = Blood cell counts, blood chemistries and overt signs of toxicity; assay type: in vivo, mouse (ldlr^−/−)
Outline: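 Western diet-fed ldlr−/− mice, treated or saline controls. Complete blood counts were run by a clinical hematology laboratory, and lymphocyte subsets were measured by flow cytometry.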

GAPDH [11] = assay: Pull-down assay, nonspecific control protein, Jurkat extract; assay type: binding, human (Jurkat T cells); conditions: biotinylated peptide, Jurkat whole-cell extract; immunoblot
[12] = test system: SREBP1 and SREBP2 and their target gene transcripts; assay: Quantitative PCR of SREBP and target gene transcripts in liver; assay type: in vivo, mouse (ldlr^−/−); conditions: osmotic pump, vs saline, n=5; for hmgcr (HMG-CoA reductase) mRNA in liver: P<0.005
Outline: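 Total liver RNA from Western diet-fed ldlr−/− mice, given peptide or saline by osmotic pump for 4 or 8 weeks, was reverse-transcribed. Transcripts were quantified by real-time PCR with TaqMan probes, using 18S […] as the invariant control.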

HDAC3 = HDAC3 in liver nuclear extracts; assay type: in vivo, mouse (ldlr^−/−); conditions: 8 weeks, osmotic pump, vs saline; 5 mice/group
Outline: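 Liver nuclear extracts came from Western diet-fed ldlr−/− mice after 8 weeks of subcutaneous osmotic pump dosing (10 mg in 100 μL water) or saline; phosphatase inhibitors were added. HDAC3 was immunoblotted and expressed as a ratio to β-actin. Groups were compared by Mann–Whitney test.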

[13] = ldlr^−/− mice fed a Western diet

For `CSCC[C@@H]1NC(=O)[C@H](CC(C)C)NC(=O)[C@H](CCCCN)NC(=O)[C@H](CCC(N)=O)NC(=O)[C@H](CCCNC(=N)N)NC(=O)[C@H](CCCCN)NC(=O)[C@H](CCCNC(=N)N)NC(=O)[C@H](CCC(N)=O)NC(=O)[C@H](C(C)C)NC(=O)[C@@H](NC(=O)[C@@H]2CCCN2C(=O)[C@H](C)NC(=O)[C@H](CC(C)C)NC(=O)[C@H](CC(C)C)NC(=O)[C@H](C)NC(=O)[C@H](CC(C)C)NC(=O)[C@H](CC(C)C)NC(=O)[C@@H](NC(=O)[C@H](C)NC(=O)[C@@H]2CCCN2C(=O)[C@H](CC(C)C)NC(=O)[C@H](CC(C)C)NC(=O)[C@H](C)NC(=O)[C@@H](NC(=O)[C@H](C)NC(=O)[C@H](C)N)C(C)C)C(C)C)CSSC[C@@H](C(=O)O)NC(=O)[C@@H]2CCCN2C1=O` [cSN50.1] (H-AAVALLPAVLLALLAPCVQRKRQKLMPC-OH; disulfide 17-28), the “biomarkers (liver transaminases) in other models of liver inflammation” value [1] is given as “significantly reduced”, the “protection from atherosclerosis, lower dose” value (ldlr^−/− mice [2]) is given as “not protected” and the “phosphorylated NFκB RelA (p65) in cytosolic and nuclear fractions of liver cells” value (NFκB RelA (p65)) is given as “significantly reduced”. The “interaction with GAPDH” value (GAPDH [3]) was “not with the control protein, GAPDH”, the “attenuation of nuclear accumulation of ChREBP” value (ChREBP) was “≈ 50%” and the “nuclear SREBP2 protein in liver” value (SREBP2 [4]) was “reduced”. For the same compound, the “precursor SREBP2 protein in liver” value (SREBP2 [4]) was “reduced”, the solubility (Solubility) was 100 mg/mL (≈ 33.5 mM) and the “nuclear SREBP1 protein in liver” value (SREBP1 [5]) was “reduced”. For the same compound, the “precursor SREBP1 protein in liver” value (SREBP1 [5]) was “reduced”, the “precursor pSREBP1 in cytosolic fraction” value (SREBP1 [6]; 30 μmol/L, 2 hours after HPCD, 4 experiments) was “remained unchanged” and the “nSREBP1 in cytosolic fraction” value (SREBP1 [6]; 30 μmol/L, 2 hours after HPCD, 4 experiments, P<0.05) was “significantly more”. For the same compound, the “processing of SREBP precursors to nuclear (mature) forms, SREBP1” value (SREBP1 [6]; 2 hours after HPCD, cytosolic fraction) was “unaffected”, the “further reduction of nuclear nSREBP1 at 30 μmol/L” value (SREBP1 [6]; gradual sterol depletion, 24 hours, 30 vs 10 μmol/L) was “did not further reduce nSREBP1 in the nucleus by a significant amount” and the “completeness of SREBP nuclear transport inhibition” value (SREBP1 [6]; rapid and gradual sterol depletion protocols, HepG2) was “did not completely reduce nuclear transport of SREBPs”. For the same compound, the “concentration dependence of nSREBP1 nuclear reduction” value (SREBP1 [6]; rapid depletion with HPCD, 2 hours, 0, 10 or 30 μmol/L) was “concentration dependent”, the “plasma ALT (alanine transaminase)” value (ldlr^−/− mice [7]) was “significantly reduced” and the “plasma AST (aspartate transaminase)” value (ldlr^−/− mice [7]) was “significantly reduced”. The “suppression of diabetes, duration” value (NOD mice) was 1 year, the “delivery to blood cells and organs” value [8] was “easily delivered” and the “NPC1L1 protein in liver” value (NPC1L1) was “significant NTM‐induced reduction”. The “nSREBP2 in cytosolic fraction” value (SREBP2 [9]; 30 μmol/L, 3 experiments) was “not significantly increased”, the “precursor pSREBP2 in cytosolic fraction” value (SREBP2 [9]; 30 μmol/L, 3 experiments) was “remained unchanged” and the “processing of SREBP precursors to nuclear (mature) forms, SREBP2” value (SREBP2 [9]; cytosolic fraction) was “unaffected”. For the same compound, the “blood cell populations and blood chemistries” value ([10]; 8 weeks of treatment, other than changes shown, vs control animals) was “did not reveal any significant changes”, the blood chemistries [10, 13] was “normal blood chemistries” and the “red blood cells, white blood cells, major lymphocyte subsets, blood platelets” value [10, 13] was “no changes”. The other side effects ([10]; subcutaneous osmotic pumps, 8 weeks) was “no other side effects were observed”, the “interaction with GAPDH” value (GAPDH [11]) was “not with the nonspecific cytoplasmic control protein GAPDH” and the “abcg5 transcripts in liver” value ([12]; 4 and 8 weeks) was “not reduced”. For the same compound, the “abcg8 transcripts in liver” value ([12]; 4 and 8 weeks) was “not reduced”, the “hmgcr (HMG-CoA reductase) mRNA in liver” value ([12]; 4 weeks) was “significantly decreased expression” and the “srebf1 (SREBP1) transcripts in liver” value ([12]; 4 weeks, P<0.05) was “reduced”. The “hmgcr (HMG-CoA reductase) mRNA in liver” value ([12]; 8 weeks) was “significantly decreased expression”, the “acly (ATP citrate lyase) transcripts in liver” value ([12]; 8 weeks, P<0.05) was “significantly reduced” and the “fasn1 (fatty acid synthase-1) transcripts in liver” value ([12]; 8 weeks, P<0.05) was “significantly reduced”. For the same compound, the “srebf1 (SREBP1) transcripts in liver” value ([12]; 8 weeks, P<0.05) was “reduced”, the “srebf2 (SREBP2) transcripts in liver” value ([12]; 8 weeks, P<0.05) was “reduced” and the “HDAC3 nuclear content in liver” value (HDAC3) was “not significantly changed”.

From article PMC3647260 (Journal of the American Heart Association: Cardiovascular …, 2013)
